Assay results as given in ChEMBL document CHEMBL1153486, “Discovery of a class of potent gap-junction modifiers as novel antiarrhythmic agents” (Bioorg Med Chem Lett, 2009).
Activity calls are given as the source filed them. The calls are words filed in the database; no cut-off is given here.

What was measured:
[1] = Stability in rat plasma after 3 hrs; type: ADME, cell-free; conditions: read-out: Stability
In short: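 Rat plasma incubation for 3 h; stability reported as percent of compound remaining.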

Mus musculus [2] = test: Antiarrhythmic activity in calcium chloride-induced mouse arrhythmia model assessed as prolongation of time to conduct cardiac block at 20 pmol/kg, iv relative to control; type: functional, Heart
In short: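 A medium-throughput IV screen in the mouse CaCl2 infusion arrhythmia model (n = 7–11). Time to conduction block was expressed as percent of saline control.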

[3] = Half life in CD1 mouse at 0.77 mg/kg, iv; type: ADME, organism-based; set-up: dose 0.77 mg/kg, route intravenous; conditions: in vivo
In short: (§1)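 CD-1 mice were dosed IV at a nominal 1 mg/kg (actual 0.77 mg/kg or 1.6 mg/kg for some compounds) and PO at 5 mg/kg. Parameters were derived from mean drug concentration, N = 3 animals/time point.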

[4] = AUC in dog at 5 mg/kg, po; type: ADME, organism-based, Canis lupus familiaris; set-up: dose 5 mg/kg, route oral; conditions: plasma
In short: (§2)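 Dogs were dosed IV at 1 mg/kg and PO at 5 mg/kg; one compound was given 2.3 mg/kg IV and 7.8 mg/kg oral. Values are means of at least three animals, or two animals where no SD is given.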

[5] = Cmax in CD1 mouse at 0.77 mg/kg, po; type: ADME, organism-based; set-up: dose 0.77 mg/kg, route oral; conditions: in vivo
Canis familiaris [6] = test: Half life in dog at 1 mg/kg, iv; type: ADME, organism-based, Canis lupus familiaris; set-up: dose 1 mg/kg, route intravenous; conditions: in vivo; in short: as §2
[7] = Tmax in CD1 mouse at 0.77 mg/kg, po; type: ADME, organism-based; set-up: dose 0.77 mg/kg, route oral; conditions: in vivo
Mus musculus [8] = test: Antiarrhythmic activity in calcium chloride-induced mouse arrhythmia model assessed as prolongation of time to conduct cardiac block at 10 pmol/kg, iv relative to control; type: functional, Heart
In short: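 Mice received an intravenous infusion of CaCl2 after IV test compound. The read-out was time to cardiac conduction block, expressed as percent increase over control. Values are means of at least three experiments with standard deviation.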

[9] = Half life in CD1 mouse at 0.77 mg/kg, po; type: ADME, organism-based; set-up: dose 0.77 mg/kg, route oral; conditions: in vivo
[10] = Volume of distribution at steady state in CD1 mouse at 0.77 mg/kg, iv; type: ADME, organism-based; set-up: dose 0.77 mg/kg, route intravenous; conditions: in vivo, read-out: Vdss; in short: as §1
[11] = Oral bioavailability in dog at 5 mg/kg; type: ADME, organism-based, Canis lupus familiaris; conditions: in vivo; in short: as §2
Mus musculus [12] = test: AUC in CD1 mouse at 5 mg/kg, po; conditions: in vivo
[13] = Half life in dog at 5 mg/kg, po; type: ADME, organism-based, Canis lupus familiaris; set-up: dose 5 mg/kg, route oral; conditions: in vivo; in short: as §2
Canis familiaris [14] = test: Volume of distribution at steady state in dog at 1 mg/kg, iv; type: ADME, organism-based, Canis lupus familiaris; set-up: dose 1 mg/kg, route intravenous; conditions: in vivo; in short: as §2
Mus musculus [15] = test: Oral bioavailability in CD1 mouse at 0.77 mg/kg; type: ADME, organism-based; conditions: in vivo
[16] = Cmax in dog at 5 mg/kg, po; type: ADME, organism-based, Canis lupus familiaris; set-up: dose 5 mg/kg, route oral; conditions: in vivo; in short: as §2
[17] = Tmax in dog at 5 mg/kg, po; type: ADME, organism-based, Canis lupus familiaris; set-up: dose 5 mg/kg, route oral; conditions: in vivo
[18] = target: Voltage-gated inwardly rectifying potassium channel KCNH2 (Homo sapiens, UniProt Q12809); test: Inhibition of human ERG
Chain of Voltage-gated inwardly rectifying potassium channel KCNH2 (Q12809 whole entry): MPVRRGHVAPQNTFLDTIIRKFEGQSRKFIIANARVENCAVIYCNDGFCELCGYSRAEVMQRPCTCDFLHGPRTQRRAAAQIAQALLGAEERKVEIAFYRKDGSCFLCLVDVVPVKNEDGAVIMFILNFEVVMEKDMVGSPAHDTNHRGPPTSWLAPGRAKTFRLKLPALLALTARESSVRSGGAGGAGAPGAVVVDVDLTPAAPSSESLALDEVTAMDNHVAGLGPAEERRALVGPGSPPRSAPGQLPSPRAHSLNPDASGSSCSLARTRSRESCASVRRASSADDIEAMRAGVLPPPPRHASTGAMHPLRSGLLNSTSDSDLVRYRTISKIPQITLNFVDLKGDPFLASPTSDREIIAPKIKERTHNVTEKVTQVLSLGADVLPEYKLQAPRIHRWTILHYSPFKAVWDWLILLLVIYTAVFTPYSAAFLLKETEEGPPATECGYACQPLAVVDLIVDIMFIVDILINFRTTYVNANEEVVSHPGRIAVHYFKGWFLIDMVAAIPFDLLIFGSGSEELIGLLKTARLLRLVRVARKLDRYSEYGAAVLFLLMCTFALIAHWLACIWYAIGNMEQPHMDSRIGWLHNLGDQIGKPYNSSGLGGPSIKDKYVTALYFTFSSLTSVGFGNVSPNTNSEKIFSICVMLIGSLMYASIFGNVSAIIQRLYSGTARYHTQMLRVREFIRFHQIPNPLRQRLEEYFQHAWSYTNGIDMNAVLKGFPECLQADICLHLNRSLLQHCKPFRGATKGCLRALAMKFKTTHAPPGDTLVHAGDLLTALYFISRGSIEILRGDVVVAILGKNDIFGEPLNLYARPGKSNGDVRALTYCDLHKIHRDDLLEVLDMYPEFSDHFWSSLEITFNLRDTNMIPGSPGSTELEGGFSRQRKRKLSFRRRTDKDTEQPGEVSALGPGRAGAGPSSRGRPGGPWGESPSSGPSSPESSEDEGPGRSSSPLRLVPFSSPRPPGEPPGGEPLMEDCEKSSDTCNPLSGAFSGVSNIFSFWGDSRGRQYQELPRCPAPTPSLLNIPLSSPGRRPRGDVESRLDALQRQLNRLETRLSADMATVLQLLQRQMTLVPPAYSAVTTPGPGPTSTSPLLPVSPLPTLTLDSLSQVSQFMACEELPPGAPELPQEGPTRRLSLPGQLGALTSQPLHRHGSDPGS

[19] = Inhibition of CYP450; type: ADME
[20] = Oral bioavailability in CD1 mouse at 5 mg/kg; type: ADME, organism-based; conditions: in vivo; in short: as §1
[21] = Half life in CD1 mouse at 1 mg/kg, iv; type: ADME, organism-based; set-up: dose 1 mg/kg, route intravenous; conditions: in vivo; in short: as §1
[22] = Cmax in CD1 mouse at 5 mg/kg, po; type: ADME, organism-based; set-up: dose 5 mg/kg, route oral; conditions: in vivo; in short: as §1
[23] = Metabolic stability in human liver microsomes assessed as half life; type: ADME, Microsome
[24] = AUC in CD1 mouse at 5 mg/kg, po; type: ADME, organism-based; set-up: dose 5 mg/kg, route oral; conditions: plasma; in short: as §1
Mus musculus [25] = test: Antiarrhythmic activity in calcium chloride-induced mouse arrhythmia model assessed as prolongation of time to conduct cardiac block at 1 to 30 mg/kg, po relative to control; type: functional, organism-based; conditions: Heart
In short: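 Compounds were given orally at 1–30 mg/kg to mice, which then received an intravenous CaCl2 infusion. The read-out was prolongation of time to conduction block versus control.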

[26] = Tmax in CD1 mouse at 5 mg/kg, po; type: ADME, organism-based; set-up: dose 5 mg/kg, route oral; conditions: in vivo; in short: as §1
[27] = Clearance in CD1 mouse at 1 mg/kg, iv; type: ADME, organism-based; set-up: dose 1 mg/kg, route intravenous; conditions: in vivo; in short: as §1
[28] = Volume of distribution at steady state in CD1 mouse at 1 mg/kg, iv; type: ADME, organism-based; set-up: dose 1 mg/kg, route intravenous; conditions: in vivo, read-out: Vdss; in short: as §1
[29] = Metabolic stability in rat liver microsomes assessed as half life; type: ADME, Microsome
[30] = Half life in CD1 mouse at 5 mg/kg, po; type: ADME, organism-based; set-up: dose 5 mg/kg, route oral; conditions: in vivo; in short: as §1

Question: With `NCC(=O)N1C[C@H](NC(=O)c2ccccc2)C[C@H]1C(=O)O` [DANEGAPTIDE] as the compound, how does the remaining at 3 h [1] read?
Answer: The remaining at 3 h was 93%.

Question: What about the Activity (Mus musculus [2]) of the same compound?
Answer: Its Activity is 149.8%.

Question: And the half-life [3]?
Answer: Its half-life is 96 min.

Question: And the AUC [4]?
Answer: The AUC was 4790 ng·h/mL.

Question: And the Cmax [5]?
Answer: The Cmax was 26 ng/mL.

Question: And the t1/2 (Canis familiaris [6])?
Answer: Its t1/2 is 378 min.

Question: And the Tmax [7]?
Answer: The Tmax was 30 min.

Question: What about the Activity (Mus musculus [8]) of the same compound?
Answer: The Activity was 206.6%.

Question: And the half-life [9]?
Answer: The half-life was 114 min.

Question: What about the Vd [10] of the same compound?
Answer: Its Vd is 2.7 L/kg.

Question: What about the bioavailability [11] of the same compound?
Answer: Its bioavailability is 14%.

Question: What about the AUC (Mus musculus [12]) of the same compound?
Answer: Its AUC is 73 ng·h/mL.

Question: And the half-life [13]?
Answer: Its half-life is 240 min.

Question: What about the Vdss (Canis familiaris [14]) of the same compound?
Answer: The Vdss was 8 L/kg.

Question: What about the F (Mus musculus [15]) of the same compound?
Answer: The F was 6%.

Question: And the Cmax [16]?
Answer: The Cmax was 799 ng/mL.

Question: What about the Tmax [17] of the same compound?
Answer: Its Tmax is 66 min.

Question: Which remaining at 3 h [1] does the source give for `NCC(=O)N1C[C@H](NC(=O)c2ccccc2)C[C@H]1C(=O)N[C@@H]1CCOC1` here?
Answer: The remaining at 3 h was 100%.

Question: What about the Activity (Mus musculus [8]) of the same compound?
Answer: The Activity was 143.5%.

Question: Which remaining at 3 h [1] does the source give for `CN(C)CC(=O)N1C[C@H](NC(=O)c2ccccc2)C[C@H]1C(=O)O` here?
Answer: The remaining at 3 h was 100%.

Question: And the Activity (Mus musculus [8])?
Answer: The Activity was 118.9%.

Question: What does the source list for `CC(C)NC(=O)[C@@H]1C[C@@H](NC(=O)c2ccccc2)CN1C(=O)CN`?
Answer: remaining at 3 h [1]: 100%; Activity [18]: Not Active; Activity [19]: Not Active; bioavailability [20]: 6%; half-life [21]: 54 min; Activity (Mus musculus [8]): 162%; Cmax [22]: 44 ng/mL; half-life [23]: > 30 min; AUC [24]: 90 ng·h/mL; Activity (Mus musculus [25]): Active; Tmax [26]: 15 min; clearance [27]: 58 mL/min/kg; Vd [28]: 2 L/kg; half-life [29]: > 30 min; half-life [30]: 96 min

Question: What does the source list for `CNCC(=O)N1C[C@H](NC(=O)c2ccccc2)C[C@H]1C(=O)O`?
Answer: remaining at 3 h [1]: 100%; Activity (Mus musculus [8]): 120.7%

Question: What does the source list for `CC(=O)NCC(=O)N1C[C@H](NC(=O)c2ccccc2)C[C@H]1C(=O)O`?
Answer: remaining at 3 h [1]: 100%; Activity [18]: Not Active; Activity [19]: Not Active; bioavailability [20]: 2%; half-life [21]: 18 min; Activity (Mus musculus [8]): 165.7%; Cmax [22]: 38 ng/mL; half-life [23]: > 30 min; AUC [24]: 66 ng·h/mL; Activity (Mus musculus [25]): Active; Tmax [26]: 15 min; clearance [27]: 24 mL/min/kg; Vd [28]: 0.3 L/kg; half-life [29]: > 30 min; half-life [30]: 72 min

Question: For `CC(C)(C)NC(=O)[C@@H]1C[C@@H](NC(=O)c2ccccc2)CN1C(=O)CN`, which remaining at 3 h [1] is on record?
Answer: Its remaining at 3 h is 99%.

Question: What about the Activity (Mus musculus [8]) of the same compound?
Answer: The Activity was 135.7%.

Question: With `CNC(=O)[C@@H]1C[C@@H](NC(=O)c2ccccc2)CN1C(=O)CN` as the compound, how does the remaining at 3 h [1] read?
Answer: The remaining at 3 h was 87%.

Question: And the Activity (Mus musculus [8])?
Answer: Its Activity is 145%.
